Test results reported in ChEMBL document CHEMBL5038583, “Highly Potent and Selective Butyrylcholinesterase Inhibitors for Cognitive Improvement and Neuroprotection” (J Med Chem, 2021).
Active and inactive are the calls of the source. No cut-off for these calls is given here.

Legend:
SH-SY5Y [1] = experiment: Cytotoxicity against human SH-SY5Y cells assessed as survival rate at 100 uM incubated for 24 hrs by MTT assay; format: functional
In short: (§1)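 Cells seeded at 1 × 10⁴/well in DMEM with 10% FBS and left overnight, then given compound (DMSO stock diluted in DMEM) for 24 h at 37 °C. MTT added for 4 h, formazan dissolved in DMSO, absorbance read at 492 nm. Viability taken as OD treated/OD DMEM × 100%; IC50 from three independent experiments, mean SD.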

Mus musculus [2] = experiment: Anti-alzheimer activity in amyloid beta(1 to 42)-induced ICR mouse model of cognitive impairment assessed as simplification of trajectories at 15 mg/kg, ig administered at days 2 to 14 by Morris water maze test; format: functional, organism-based
In short: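 ICR mice, n = 8 per group. Aggregated Aβ1-42 (5 mM DMSO stock incubated 24 h at 37 °C in saline at 2 mg/mL) given 10 μg per mouse icv on day 1; saline icv for sham. Compound 15 mg/kg intragastric on days 2−14; donepezil reference. Morris water maze training days 9−13, probe trial day 14; tracks recorded; mean ± SD.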

[3] = Oral bioavailability in overnight fasted Sprague-Dawley rat at 10 mg/kg measured upto 1440 mins by LC/MS/MS analysis; format: ADME, organism-based; settings: in vivo
In short: (§2)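 Male SD rats (180−220 g), n = 8 per route, fasted overnight with water available. Single 10 mg/kg dose p.o. or i.v. in DMSO/PEG400/saline (10:80:10). Retro-orbital blood taken into heparinized tubes at 1–1440 min. Plasma precipitated with methanol containing theophylline internal standard, then LC/MS/MS against a blank-plasma standard curve. Parameters from noncompartmental extravascular analysis; mean ± SD.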

[4] = Half life in overnight fasted Sprague-Dawley rat at 10 mg/kg, po measured upto 1440 mins by LC/MS/MS analysis; format: ADME, organism-based; settings: in vivo; in short: as §2
[5] = Hepatotoxicity in ICR mouse assessed as morphological changes in liver at 1 g/kg, ig administered daily for 14 days analysed after 22 hrs post-administration by hematoxylin and eosin staining based analysis; format: toxicity, tissue-based; settings: in vivo, po, 1000 mg/kg, 336 h, time 14 day
In short: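 Liver from male mice taken 22 h after compound or vehicle; hematoxylin−eosin staining, viewed at ×100.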

BV-2 [6] = experiment: Cytotoxicity against mouse BV-2 cells assessed as survival rate at 100 uM incubated for 24 hrs by MTT assay; format: functional; in short: as §1
[7] = AUC (0 to t) in ICR mouse brain at 10 mg/kg, po measured upto 240 mins; format: ADME, organism-based; parameters: route oral, dose 10 mg/kg, time <=240
In short: (§3)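 ICR mice given 10 mg/kg orally in 5% DMSO/40% PEG400/55% saline (1 mg/mL). Blood (retro-orbital) and brain collected at 30, 60, 120 and 240 min. Brain homogenized in 2 volumes PBS, extracted with ethyl acetate, dried and reconstituted in mobile phase. Plasma processed as in the rat study; LC/MS/MS. Brain/plasma ratios from exposures, AUC(B) vs AUC(P).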

[8] = Cmax in ICR mouse plasma at 10 mg/kg, po measured upto 240 mins; format: ADME, organism-based; parameters: route oral, dose 10 mg/kg, time <=240; in short: as §3
[9] = Hepatotoxicity in ICR mouse assessed as change in aspartate aminotransferase activity at 1 g/kg, ig administered daily for 14 days measured upto 36 hrs post-administration; format: toxicity; settings: in vivo, po, 1000 mg/kg, 336 h, time 14 day
In short: (§4)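 Heparinized serum from ICR mice taken at 8, 22 and 36 h after oral compound or saline control; AST and ALT activities measured.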

BV-2 [10] = experiment: Anti-inflammatory activity against mouse BV-2 cells assessed as blocked of LPS-induced increased ROS production by measuring green fluorescence preincubated for 1 hr by DCFH-DA staining based fluorescence microscopy; format: functional, cell-based
In short: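 BV2 cells seeded at 1 × 10⁴ per well and grown 24 h at 37 °C. Compounds at various concentrations for 1 h, then LPS 2.5 μg/mL for 24 h. Washed in PBS, loaded with DCFH-DA 5 μM (final) for 30 min, washed three times. Intracellular ROS taken as green fluorescence intensity by inverted fluorescence microscopy, exposure fixed at 10.2 ms.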

[11] = Cmax in overnight fasted Sprague-Dawley rat at 10 mg/kg, iv measured upto 1440 mins by LC/MS/MS analysis; format: ADME, organism-based; parameters: route intravenous, dose 10 mg/kg, time <=1440; settings: in vivo, 24 h; in short: as §2
[12] = Ratio of drug concentration in brain to plasma of ICR mouse at 10 mg/kg, po measured after 1 hrs; format: ADME, organism-based; in short: as §3
[13] = Metabolic stability in human liver microsomes assessed as intrinsic clearance at 1 uM measured upto 45 mins in presence of NADPH by LC/MS/MS analysis; format: ADME, Microsome; settings: read-out: CLH
In short: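 Human liver microsomes 0.5 mg/mL, compound 1 μM final, NADPH 2 mM, at 37 °C. Reactions stopped at 0, 5, 15, 30 and 45 min with acetonitrile containing imipramine internal standard. LC/MS/MS quantitation relative to 0 min; initial rates used for t1/2 and intrinsic clearance; ketanserin as assay control. Mean of two independent experiments.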

SH-SY5Y [14] = experiment: Neuroprotective activity against H2O2-induced cytotoxicity in human SH-SY5Y cells pretreated for 2 hrs followed by H2O2 stimulation and measured after 24 hrs by MTT assay; format: functional, cell-based; settings: dose 2.5-10 µM, time 26.0 hrs
In short: (§5)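 SH-SY5Y cells seeded at 5000 per well and grown 24 h. Pretreated 2 h with compound (2.5 or 10 μM, diluted in DMEM from 10⁻¹ M DMSO stock), then H₂O₂ 200 μM, glutamate 20 mM or aggregated Aβ1-42 15 μM for 24 h. MTT added for 4 h, formazan dissolved in DMSO, absorbance read at 492 nm. Viability relative to untreated control; mean ± SEM, n = 3.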

Mus musculus [15] = experiment: Anti-alzheimer activity in amyloid beta(1 to 42)-induced ICR mouse model of cognitive impairment assessed as reduction in escape latency time at 15 mg/kg, ig administered at days 2 to 14 by Morris water maze test; format: functional
In short: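 Mouse model by icv oligomerized Aβ1-42 (10 μg/mouse, aggregated 24 h at 37 °C in saline) on day 1; 15 mg/kg ig on days 2−14, n = 8. Morris water maze training on days 9−13, probe trial day 14, escape latency and track recorded. Mean SD.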

[16] = Hepatotoxicity in ICR mouse assessed as change in alanine aminotransferase activity at 1 g/kg, ig administered daily for 14 days measured upto 36 hrs post-administration; format: toxicity; settings: in vivo, po, 1000 mg/kg, 336 h, time 14 day; in short: as §4
[17] = Tmax in overnight fasted Sprague-Dawley rat at 10 mg/kg, po measured upto 1440 mins by LC/MS/MS analysis; format: ADME, organism-based; settings: in vivo, 24 h; in short: as §2
[18] = Ratio of drug concentration in brain to plasma of ICR mouse at 10 mg/kg, po measured after 4 hrs; format: ADME, organism-based; in short: as §3
[19] = Toxicity in ICR mouse assessed as increase in body weight administered for 14 days and measured daily; settings: in vivo, 15 mg/kg, 336 h
[20] = AUC (0 to infinity) in overnight fasted Sprague-Dawley rat at 10 mg/kg, iv measured upto 1440 mins by LC/MS/MS analysis; format: ADME, organism-based; parameters: route intravenous, dose 10 mg/kg, time <=1440; settings: in vivo, 24 h; in short: as §2
SH-SY5Y [21] = experiment: Neuroprotective activity against amyloid beta (1 to 42)-induced cytotoxicity in human SH-SY5Y cells at 2.5 uM pretreated for 2 hrs followed by amyloid beta (1 to 42) stimulation and measured after 24 hrs by MTT assay; format: functional, cell-based; settings: time 26.0 hrs; in short: as §5
SH-SY5Y [22] = experiment: Neuroprotective activity against glutamate-induced cytotoxicity in human SH-SY5Y cells at 10 uM pretreated for 2 hrs followed by glutamate stimulation and measured after 24 hrs by MTT assay; format: functional, cell-based; settings: time 26.0 hrs; in short: as §5

With `Nc1nonc1-c1nc2ccccc2n1CC(=O)Nc1cnc2ccccc2c1` the Activity (SH-SY5Y [1]) was 62.19%, the Activity (Mus musculus [2]) was “Active” and the bioavailability [3] was 73.4%. For the same compound, the half-life [4] was 5.47 h, the Activity [5] was “Non-Toxic” and the Activity (BV-2 [6]) was 69.72%. The AUC(0-t) at 4 h [7] was 34.1 ng·h/mL, the Cmax [8] was 49.9 ng/mL and the Activity [9] was “Non-Toxic”. For the same compound, the Activity (BV-2 [10]) was “Active”, the Cmax [11] was 488.33 ng/mL and the Kp at 1 h [12] was 5.05. The CLint scaled at 1 µM [13] was 10.9 mL/min/kg, the Activity (SH-SY5Y [14]) was “Dose-Dependent Effect” and the Time (Mus musculus [15]) was 13.83 s. For the same compound, the Activity [16] was “Non-Toxic”, the Tmax [17] was 9.5 h and the Kp at 4 h [18] was 1.54. The Activity [19] was “Toxic”, the AUC [20] was 1092.11 ng·h/mL and the Activity (SH-SY5Y [21]) was “Active”. The Activity (SH-SY5Y [22]) was “Active”.
